19 compounds from ChEMBL document CHEMBL1154746, “Anti-oxidant and anti-bacterial activities of novel N'-arylmethylidene-2-(3, 4-dimethyl-5, 5-dioxidopyrazolo[4,3-c][1,2]benzothiazin-2(4H)-yl) acetohydrazides” (2010) can be followed below.

≈ marks a conversion by molar mass, not a printed value.

Holding throughout (assay type): functional
Experiment [1] is described as follows: Antioxidant activity assessed as superoxide radical scavenging activity measured as formazone formation by spectrophotometry relative to control. On the set-up: concentration or dose not given beside the values. Put shortly:
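NADH–NBT–PMS superoxide-generating mixture in 0.1 M phosphate buffer, pH 7.4, with reagents made up in buffer. Sample was added from a 1 mM DMSO solution. The reaction ran at room temperature, and superoxide formation was followed as blue formazan absorbance at 560 nm. Lower absorbance was read as higher scavenging.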

Another experiment concerns Escherichia coli. The experiment is described as follows: Antimicrobial activity against Escherichia coli after 24 hrs by agar dilution technique. Put shortly: (§1)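 Suspensions of E. coli, B. subtilis and Staphylococcus aureus were prepared at about 10⁵–10⁶ CFU/well, and test compounds were applied to the wells over a concentration range. MIC was taken as the lowest concentration with no apparent growth, disregarding a single colony or a faint haze from the inoculum.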

The test system of another experiment is Bacillus subtilis. The experiment is described as follows: Antimicrobial activity against Bacillus subtilis after 24 hrs by agar dilution technique. Put shortly:
as §1

The subject of a further experiment is Staphylococcus aureus. The experiment is described as follows: Antimicrobial activity against Staphylococcus aureus after 24 hrs by agar dilution technique. Put shortly:
as §1

Take `Cc1c2c(nn1CC(=O)N/N=C/c1ccccn1)-c1ccccc1S(=O)(=O)N2C`: the Activity in experiment [1] amounted to 24%. Moreover, the MIC was 28 µg/mL (≈ 68.2 µM) in the experiment on Escherichia coli, 88 µg/mL (≈ 214 µM) with Bacillus subtilis and over 200 µg/mL in the experiment on Staphylococcus aureus.
In the same order, the values of `Cc1c2c(nn1CC(=O)N/N=C/c1ccc(O)cc1O)-c1ccccc1S(=O)(=O)N2C` are 98.3%, 5 µg/mL (≈ 11.3 µM), 39 µg/mL (≈ 88.3 µM) and over 200 µg/mL.
`Cc1c2c(nn1CC(=O)N/N=C/c1cccs1)-c1ccccc1S(=O)(=O)N2C`: the Activity in experiment [1] was 14.6%. Also, the MIC was found to be 23 µg/mL (≈ 55.4 µM) with Escherichia coli, 77 µg/mL (≈ 185 µM) in the experiment on Bacillus subtilis and 55 µg/mL (≈ 132 µM) in the experiment with Staphylococcus aureus.
The corresponding values for `Cc1c2c(nn1CC(=O)N/N=C/c1ccc(Cl)c(Cl)c1)-c1ccccc1S(=O)(=O)N2C` are 51.5%, over 200 µg/mL, over 200 µg/mL and over 200 µg/mL.
In the same order, the values of `COc1cccc(/C=N/NC(=O)Cn2nc3c(c2C)N(C)S(=O)(=O)c2ccccc2-3)c1` are 44.9%, 23 µg/mL (≈ 52.3 µM), 69 µg/mL (≈ 157 µM) and over 200 µg/mL.
The corresponding values for `Cc1c2c(nn1CC(=O)N/N=C/c1cccnc1)-c1ccccc1S(=O)(=O)N2C` are 25.1%, 27 µg/mL (≈ 65.8 µM), 95 µg/mL (≈ 231 µM) and over 200 µg/mL.
Turning to `Cc1c2c(nn1CC(=O)N/N=C/c1cccc([N+](=O)[O-])c1)-c1ccccc1S(=O)(=O)N2C`, the Activity in experiment [1] worked out at 52.2%. The MIC against Escherichia coli, with Bacillus subtilis and with Staphylococcus aureus was over 200 µg/mL throughout.
Regarding `CCCOC(=O)c1cc(O)c(O)c(O)c1`, the Activity in experiment [1] came out at 91.3%.
As to `CCOc1cc(/C=N/NC(=O)Cn2nc3c(c2C)N(C)S(=O)(=O)c2ccccc2-3)ccc1O`, the Activity in experiment [1] worked out at 71.1%. Further, the MIC in the experiment on Escherichia coli was 11 µg/mL (≈ 23.4 µM); in the experiment on Bacillus subtilis, 47 µg/mL (≈ 100 µM); against Staphylococcus aureus, over 200 µg/mL.
Consider `Cc1c2c(nn1CC(=O)N/N=C/c1ccc(F)cc1)-c1ccccc1S(=O)(=O)N2C`, for which, in experiment [1], the Activity was 17.4%. The MIC against Escherichia coli, in the experiment with Bacillus subtilis and in the experiment on Staphylococcus aureus was over 200 µg/mL throughout.
For the compound `Cc1c2c(nn1CC(=O)N/N=C/c1ccc(Cl)cc1)-c1ccccc1S(=O)(=O)N2C`, the Activity in experiment [1] is 23.3%. Also, the MIC against Escherichia coli, with Bacillus subtilis and in the experiment with Staphylococcus aureus was over 200 µg/mL in each case.
As for `COc1ccc(/C=N/NC(=O)Cn2nc3c(c2C)N(C)S(=O)(=O)c2ccccc2-3)c(OC)c1`, the Activity in experiment [1] came to 53.1%. The values for the minimum inhibitory concentration (MIC) with Escherichia coli, with Bacillus subtilis and in the experiment with Staphylococcus aureus were 17 µg/mL (≈ 36.2 µM), over 200 µg/mL and over 200 µg/mL, respectively.
As to `Cc1c2c(nn1CC(=O)N/N=C/c1ccccc1[N+](=O)[O-])-c1ccccc1S(=O)(=O)N2C`, the Activity in experiment [1] turned out to be 28.8%. Further, the MIC in the experiment on Escherichia coli, in the experiment with Bacillus subtilis and against Staphylococcus aureus was over 200 µg/mL in each case.
For `Cc1c2c(nn1CC(=O)N/N=C/c1ccc([N+](=O)[O-])cc1)-c1ccccc1S(=O)(=O)N2C`, in experiment [1], the Activity was 23.7%. Also, the MIC in the experiment with Escherichia coli, in the experiment with Bacillus subtilis and against Staphylococcus aureus was over 200 µg/mL throughout.
Take `Cc1c2c(nn1CC(=O)N/N=C/c1ccc(Cl)cc1Cl)-c1ccccc1S(=O)(=O)N2C`: the Activity in experiment [1] was found to be 48.7%. Moreover, the MIC against Escherichia coli, in the experiment on Bacillus subtilis and against Staphylococcus aureus was over 200 µg/mL in each case.
Take `Cc1c2c(nn1CC(=O)N/N=C/c1ccsc1)-c1ccccc1S(=O)(=O)N2C`: in experiment [1], the Activity came out at 16.5%. The MIC against Escherichia coli stood at 24 µg/mL (≈ 57.8 µM); in the experiment on Bacillus subtilis it was 82 µg/mL (≈ 197 µM); against Staphylococcus aureus, 61 µg/mL (≈ 147 µM).
As to `Cc1c2c(nn1CC(=O)N/N=C/c1ccccc1)-c1ccccc1S(=O)(=O)N2C`, in experiment [1], the Activity stood at 33.9%. In addition, the MIC in the experiment with Escherichia coli was 69 µg/mL (≈ 169 µM); against Bacillus subtilis it was over 200 µg/mL; in the experiment on Staphylococcus aureus, over 200 µg/mL.
With `Cc1c2c(nn1CC(=O)N/N=C/c1ccccc1Cl)-c1ccccc1S(=O)(=O)N2C`, the Activity in experiment [1] is 44.2%. Also, the MIC in the experiment with Escherichia coli, in the experiment on Bacillus subtilis and in the experiment on Staphylococcus aureus was over 200 µg/mL each time.
Consider `CN(C)[C@@H]1C(O)=C(C(N)=O)C(=O)[C@@]2(O)C(O)=C3C(=O)c4c(O)cccc4[C@@](C)(O)[C@H]3C[C@@H]12` [TETRACYCLINE], for which the MIC with Escherichia coli stood at 0.25 µg/mL (≈ 0.563 µM); in the experiment on Bacillus subtilis it was 0.35 µg/mL (≈ 0.788 µM); in the experiment on Staphylococcus aureus, 0.78 µg/mL (≈ 1.76 µM).
